Source: ChEMBL document CHEMBL1150643, “Bioactive constituents of Cedrelopsis microfoliata” (J Nat Prod, 2002)
Converted amounts (≈) assume the structure as drawn.

Tests used:
[1] = Superoxide scavenging activity by chemiluminescence assay
Outline: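 Cell-free xanthine oxidase system in PBS pH 7.4 with a serial dilution of sample. Added hypoxanthine (final 1 mM), lucigenin (0.1 mM), and either buffer or SOD (10 U/mL); started with xanthine oxidase (10 mU/mL). Chemiluminescence read each minute for 15 min. Activity taken from the SOD-inhibitable signal. Uric acid formation at 290 nm checked for direct xanthine oxidase effects.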

[2] = Inhibition of luminol-induced chemiluminescence of reactive oxygen metabolites in opsonized zymosan-induced human PMNC by chemiluminescence assay; format: functional
Outline: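 PMNs from buffy coats of healthy volunteers, isolated on Ficoll-Hypaque and suspended in HBSS. Cells were mixed with a dilution range of sample plus luminol (0.1 mM), then activated with human-serum-opsonized zymosan (0.8 mg/mL). Luminescence read every 2 min over 30 min. Inhibition calculated from maximum peak levels against a control of cells, luminol and buffer.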

[3] = target: Estrogen receptor beta (Homo sapiens) (UniProt Q92731); experiment: Agonist activity at ERbeta expressed in human HEK293 cells assessed as induction of estrogenic response at 10 to 100 ug/mL by luciferase reporter gene assay relative to 17beta estradiol; format: functional, cell-based
Chain of Estrogen receptor beta (Homo sapiens) (Q92731 whole entry): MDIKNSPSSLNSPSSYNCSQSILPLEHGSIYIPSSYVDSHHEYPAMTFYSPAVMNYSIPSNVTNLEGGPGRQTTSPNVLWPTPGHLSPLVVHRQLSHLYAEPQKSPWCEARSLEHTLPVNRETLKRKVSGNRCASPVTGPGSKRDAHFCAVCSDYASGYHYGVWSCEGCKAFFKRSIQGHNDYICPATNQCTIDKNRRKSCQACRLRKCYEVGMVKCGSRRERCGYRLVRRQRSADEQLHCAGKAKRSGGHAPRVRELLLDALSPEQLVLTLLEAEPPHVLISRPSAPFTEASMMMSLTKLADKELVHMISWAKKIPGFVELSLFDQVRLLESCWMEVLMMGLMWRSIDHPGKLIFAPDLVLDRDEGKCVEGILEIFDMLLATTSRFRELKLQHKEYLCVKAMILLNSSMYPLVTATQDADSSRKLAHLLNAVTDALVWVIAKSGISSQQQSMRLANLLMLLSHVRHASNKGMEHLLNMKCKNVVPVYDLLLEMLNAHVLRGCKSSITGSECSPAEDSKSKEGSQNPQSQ

[4] = target: T1, Estrogen receptor (Homo sapiens) (UniProt P03372); experiment: Agonist activity at ERalpha expressed in human HEK293 cells assessed as induction of estrogenic response at 10 to 100 ug/mL by luciferase reporter gene assay relative to 17beta estradiol; format: functional, cell-based
T1 sequence (whole entry): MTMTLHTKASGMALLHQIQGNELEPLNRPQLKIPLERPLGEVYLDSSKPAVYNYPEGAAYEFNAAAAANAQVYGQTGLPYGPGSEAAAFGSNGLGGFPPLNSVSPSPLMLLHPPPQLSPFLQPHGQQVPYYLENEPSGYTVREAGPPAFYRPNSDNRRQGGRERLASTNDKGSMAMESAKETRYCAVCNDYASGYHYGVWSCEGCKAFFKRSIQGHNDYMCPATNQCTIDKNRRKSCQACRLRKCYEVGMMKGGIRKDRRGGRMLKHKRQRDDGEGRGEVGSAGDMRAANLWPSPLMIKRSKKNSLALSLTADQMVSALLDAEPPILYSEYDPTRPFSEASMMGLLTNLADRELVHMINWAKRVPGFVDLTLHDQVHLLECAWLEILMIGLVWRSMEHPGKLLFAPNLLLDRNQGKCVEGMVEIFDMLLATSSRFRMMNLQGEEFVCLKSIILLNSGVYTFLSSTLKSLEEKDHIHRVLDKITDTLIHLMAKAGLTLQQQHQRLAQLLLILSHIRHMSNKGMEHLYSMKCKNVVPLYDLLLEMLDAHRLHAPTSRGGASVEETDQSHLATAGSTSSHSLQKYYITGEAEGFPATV

IC50 [1] [µg/mL]	IC50 [2] [µg/mL]	Activity [3] [%]	Activity [4] [%]	Structure (SMILES)
3 (≈ 6.84 µM)	4			CO[C@]1(CC=C(C)C)C(=O)[C@@](O)(C(=O)/C=C/c2ccccc2)C(=O)C(CC=C(C)C)=C1O [MICROFOLIAN]
0.2 (≈ 0.819 µM)	13	20	20	CC1(C)C=Cc2c(c(O)cc3oc(=O)ccc23)O1 [CEDRECOUMARIN A]
3 (≈ 8.46 µM)	3.2	20	20	COc1c(O)c(CC=C(C)C)c2c(c1O)C(=O)C[C@@H](c1ccccc1)O2 [AGRANDOL]
		20	20	COc1c(O)c(CC=C(C)C)c(O)c2c1O[C@@H](c1ccccc1)CC2=O
